# Many of the other results were omitted from the sample, so hits are more common in it than they were.
# S1P4 antagonist – S1P4 receptor antagonists, primary screen, cell-based | Sphingosine 1-phosphate receptor 4 (Homo sapiens), O95977 | inhibition, % at 4.98 µM | 220,000 compounds, 0.26% hits | S1P4-expressing cells, antagonist mode, reporter read-out; in the data active = inhibition above about 29%;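 note: 0% = wells stimulated with agonist and 100% = vehicle wells without agonist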
# Target sequence (O95977 whole entry, looked up): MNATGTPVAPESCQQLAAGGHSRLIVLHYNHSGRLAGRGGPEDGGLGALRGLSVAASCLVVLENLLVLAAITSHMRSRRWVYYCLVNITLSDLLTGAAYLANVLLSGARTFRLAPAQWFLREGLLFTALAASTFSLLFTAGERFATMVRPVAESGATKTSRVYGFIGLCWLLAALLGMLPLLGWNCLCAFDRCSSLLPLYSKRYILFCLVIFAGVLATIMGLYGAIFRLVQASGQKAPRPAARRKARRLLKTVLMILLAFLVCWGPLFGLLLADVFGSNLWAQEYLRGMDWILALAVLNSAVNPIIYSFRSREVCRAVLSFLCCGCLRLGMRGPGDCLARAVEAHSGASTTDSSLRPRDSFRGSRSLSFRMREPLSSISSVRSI
# L major viab – Leishmania major promastigote growth inhibition, primary screen. Leishmania major promastigotes, resazurin fluorescence viability. inhibition, % at 10 µM. 200,000 compounds, 9% hits. AID 1063, 2008; in the data active = inhibition above about 50%;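 note: promastigotes grown with compound for 44 hours at 28 °C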
# Mdm2 ligase inh – MDM2-luciferase reporter signal enhancers, primary screen, MDM2 E3 ligase inhibitor project, cell-based, luminescence, 1536-well; E3 ubiquitin-protein ligase Mdm2 (Homo sapiens), Q00987; cell-based MDM2 ubiquitination luciferase reporter, 2 h; 0 = plate control, 100 = twice control, blank-subtracted; signal enhancement, % at 5 µM; 210,000 compounds, 0.11% hits; AID 1230, 2008;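 active = signal enhancement of 30% or more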;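 note: luminescence tracks abundance of the self-degrading MDM2-luciferase fusion protein; higher signal means inhibition of MDM2 E3 ligase activity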
#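 Material: Stable MDM2–luciferase fusion reporter cells | Amount: 2000 cells seeded into each well | Dosing: One concentration, 5 µM, with 0.2% DMSO | Incubation: 4 h cell settling then 2 h compound exposure, 37 °C | Measured by: Luciferase luminescence | Read-out basis: % enhancement relative to plate controls after blank subtraction | Benchmarks: Control and blank well means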
# S1P4 ag – S1P4 receptor agonists, primary screen, cell-based; 220,000 compounds, 0.35% hits; Sphingosine 1-phosphate receptor 4 (Homo sapiens), O95977; S1P4-expressing cell line, agonist reporter assay; activation, % at 4.98 µM; in the data active = activation above about 11%;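 note: 0% = DMSO vehicle and 100% = reference agonist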
# S1P3 antagonist – S1P3 receptor antagonists, primary screen, cell-based; CHO S1P3 NFAT-BLA reporter, FRET fluorescence, antagonist mode; AID 485, 2006; Sphingosine 1-phosphate receptor 3 (Homo sapiens), Q99500; inhibition, % at 4.98 µM; 170,000 compounds, 0.27% hits;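 active = inhibition above the plate cutoff, the mean inhibition of test wells on that plate plus 3 SD, cut at about 28% in these data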;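 note: cells challenged with S1P at its EC80 of 0.8 µM; blue over green emission ratio from cleaved BLA substrate after 4 h stimulation; 0% = S1P-stimulated wells and 100% = unstimulated DMSO-only wells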
# L major 1uM – Leishmania major promastigote growth inhibition, confirmation, 1 µM repeat of primary hits; AID 1258, 2008; 1,100 compounds, 13% hits; inhibition, % at 1 µM; shares compounds with L major viab; L. major promastigote growth, resazurin fluorescence, 48 h;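 active = inhibition above about 50% in both repeat tests, limit read from the data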
# * hit, by the source's call; x = not tested or not shown.
SMILES,S1P4 antagonist,L major viab,Mdm2 ligase inh,S1P4 ag,S1P3 antagonist,L major 1uM
CCCCN(CC)Cc1c(O)ccc2c(-c3ccccc3)cc(=O)oc12,5.7,x,-5.9,1.4,-0.5,x
OCCSc1nc(-c2ccccc2)nc2c1CCC2,2.5,51.9*,-2.7,-3.2,-9.8,-13.0
O=C(NNc1ccccc1)C(=O)NNS(=O)(=O)c1ccc([N+](=O)[O-])cc1,5.1,89.3*,-14.7,1.6,10.8,11.2
CC(C(=O)N1CCOCC1)n1cc([N+](=O)[O-])cn1 (configuration not stated),-33.6,4.4,0.5,-0.9,-18.7,x
Cc1ccc(C)c(NC(=S)N2CCN(CCO)CC2)c1,-14.0,46.4,-21.8,-1.0,0.3,x
CCOC(=O)c1sc(NC(=O)CN2CCCC2)c(C(=O)OCC)c1C,-8.7,92.6*,-5.9,-1.9,-16.3,-13.5
COc1ccc(OC)c(N/C=C/C(=C(C#N)C#N)N(C)C)c1,-28.0,8.2,-35.9,0.8,-3.7,x
CN1CCCCc2c1[nH]c1ccccc1c2=O,-6.9,98.2*,-12.0,-1.4,x,-2.8
Cc1ccc(O)c(C(CC(=O)NC2CCCCC2)c2ccccc2)c1 (configuration not stated),2.1,33.0,-3.9,-0.1,-10.1,x
CC(C)c1ccc(S(=O)(=O)c2ccc(NN)cc2)cc1,3.6,97.0*,-14.6,0.1,0.4,-4.4
CC(OC(=O)CCc1nc2ccccc2c(=O)[nH]1)C(=O)c1ccc(C(C)(C)C)cc1 (configuration not stated),4.5,53.9*,-7.9,-0.5,-9.0,-0.6
COc1cc2c(cc1OC)CN(c1nc(CN3CCOCC3)nc3sc4c(c13)CCCC4)CC2,7.2,31.9,x,-1.7,-26.1,x
CCCCN(C)CCNC(=O)C(NC(=O)C1CCC(C)CC1)C(C)C (configuration not stated),-10.7,-4.8,-10.6,1.1,-7.5,x
COc1cccc(CNS(=O)(=O)/C=C/c2ccc3c(c2)OCO3)c1,-7.3,-5.4,-7.8,1.3,x,x
Cc1nc(-c2ccccc2)sc1-c1nc(-c2ccncc2)ncc1S(=O)(=O)c1ccccc1,-10.8,58.5*,9.3,0.9,x,17.5
C1CCC(OCCN2CCN(CCOC3CCCCC3)CC2)CC1,-5.8,94.5*,-11.5,-0.3,-5.1,46.0
COc1ccc(OC)c(S(=O)(=O)Nc2ccc(Oc3ccccc3)cc2)c1,-5.6,66.5*,-12.5,0.5,x,-10.7
O=C(O)c1cc(-c2cccc(Cl)c2)nc2nc(N3CCCCC3)sc12,-10.1,63.0*,-10.6,1.0,3.0,-10.5
COc1cc(/C=C(\C#N)C(=O)NCC2CCCO2)ccc1O (configuration not stated),5.4,10.7,-5.4,2.5,-9.1,x
COc1cc(/C=C2\SC(=S)N(Nc3ccccc3)C2=O)ccc1O,-16.9,48.1,-3.2,0.4,-9.3,x
COc1ccc(C(=O)CCN2CCN(c3ccccc3F)CC2)cc1,-18.0,79.1*,-12.7,-0.7,-39.9,1.2
CCOC(=O)CSC1=C(C#N)C(c2ccc(Cl)cc2)CC(=O)N1 (configuration not stated),-16.5,28.3,-13.2,-0.8,-17.9,x
Fc1ccc(Sc2ccccc2CNC2=NCCN2)cc1,-11.5,99.6*,-21.5,-2.0,-14.9,-9.0
O=C(Nc1ccccc1)N1CCSc2ccccc21,-10.9,-4.5,-7.3,-1.1,-17.9,x
Cc1cc2nc(NC3=NCN(CCCN4CCOCC4)CN3)nc(C)c2cc1C,x,x,x,x,-8.3,x
SMILES,S1P4 antagonist,L major viab,Mdm2 ligase inh,S1P4 ag,S1P3 antagonist,L major 1uM
CCN(CC)C(=O)c1sc(NC(=O)Cc2cccs2)c(C#N)c1C,-10.2,-9.9,-11.7,0.4,17.2,x
Cc1c2cnn(-c3ccccc3)c(=O)c2c(C)n1CCCC(=O)NCCN1CCN(C)CC1,-16.1,x,-5.4,0.4,-1.2,x
Oc1ccc2[nH]ccc2c1,-2.5,87.1*,-2.5,1.4,3.7,-10.2
Cn1cccc1/C=N/NC(=O)CSc1nc2ccccc2[nH]1,5.9,x,-16.0,-0.2,-11.5,x
COC(=O)C1=C(C)N(c2ccc(C(=O)OC)cc2)C(=O)C1,15.4,24.0,-48.9,-1.1,-7.4,x
CC1CN(C(c2cccs2)c2sc3ncnn3c2O)CC(C)O1 (configuration not stated),-4.5,-2.5,-8.5,-2.3,-21.9,x
O=C(Nc1ccc(Cl)cc1)Nc1nnc(CSCc2ccc(Cl)cc2)s1,-12.3,12.9,-13.2,-2.3,-14.3,x
O=C(Cn1cnc2c(nnn2-c2ccccc2)c1=O)N1CCCc2ccccc21,6.5,52.8*,-22.1,2.1,8.0,-6.5
CC(C)=CCCC(C)CN(C)CCc1ccccn1 (configuration not stated),-1.3,82.9*,-21.7,-0.1,13.0,-6.4
Cc1ccccc1Nc1cc2ccccc2c(=O)[nH]1,-1.6,52.7*,-4.0,-0.6,-10.5,-9.5
O=C1CCC(C(=O)N(Cc2cccs2)C2(C(=O)NC3CCCCC3)CCCCC2)N1 (configuration not stated),-4.7,-1.2,12.0,0.3,2.9,x
FC(F)(F)c1nc2ccccc2n2c(-c3c(Cl)cccc3Cl)nnc12,-21.0,57.2*,-14.0,0.0,x,-4.6
COc1cc2c(cc1NCc1ccccn1)oc1ccccc12,1.0,72.7*,-2.8,-0.3,-5.7,-16.0
Cc1cc(C(=O)CN2CCCCC2)c(C)n1-c1ccc(F)cc1,-16.0,12.3,-5.8,-0.3,0.3,x
CCCCSc1nnc([C@H](CC(C)C)NC(=O)OC(C)(C)C)o1,-4.2,76.0*,-15.3,1.5,10.2,30.4
CC(C)=N/N=C(\c1cccc([N+](=O)[O-])c1)C12CN3CN(CN(C3)C1)C2,-3.0,51.2*,0.4,-0.5,-7.0,-10.5
CCOC(=O)c1c(NC(=O)c2c(C(=O)O)cccc2[N+](=O)[O-])sc(C)c1C,-19.2,-5.4,8.5,-0.7,-18.3,x
CCOc1ccc(-n2c(=S)sc3c(=O)[nH]c(SCC(=O)C(C)(C)C)nc32)cc1,-26.8,0.9,-26.6,-0.7,0.9,x
c1ccc(-n2nnnc2-c2cnc(-c3cccnc3)nc2-c2cccs2)cc1,-13.2,94.9*,-8.9,1.7,x,-13.1
CCn1c(C(=O)NCc2cccnc2)cc2sc(Cl)cc21,-3.7,81.1*,-13.5,1.3,8.1,2.0
COc1ccc(O)c(C(=O)/C=C/c2cc3ccccc3o2)c1,-3.7,3.8,x,-1.0,x,x
CC(=O)c1c(C)[nH]c(C(=O)COC(=O)CN(C)S(=O)(=O)c2ccc(Cl)cc2)c1C,-6.9,-5.9,-15.0,1.2,x,x
